Experimental data published in ChEMBL document CHEMBL1955865, “Synthesis of novel spirooxindole derivatives by one pot multicomponent reaction and their antimicrobial activity” (2012).
In brackets after ≈: the same amount, converted by molar mass. Activity calls are given as the source filed them. No cut-off for these calls is given here.

Legend:
[1] = system: Salmonella enterica subsp. enterica serovar Paratyphi B; experiment: Antibacterial activity against Salmonella paratyphi B after 24 hrs by twofold serial dilution method; type: functional
Summary of the method: (§1)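 Broth microdilution in MHB following the standard bacterial reference method. Compound was dissolved in DMSO (2%) and serially diluted two-fold from 1000 to 15.62 µg/ml in 96-well plates, with an inoculum of about 10^4 CFU/ml. Streptomycin and ciprofloxacin were positive controls. After 24 h at 37 °C, 5 µl of broth was subcultured on MHA. MIC was the lowest concentration without visible growth on agar.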

Salmonella typhimurium [2] = experiment: Antibacterial activity against Salmonella Typhimurium MTCC 1251 at 10 ug/disc after 24 hrs by disc diffusion assay; type: functional, Salmonella enterica subsp. enterica serovar Typhimurium; conditions: Salmonella enterica, MTCC 1251, 24 h; read-out: IZ
Summary of the method: (§2)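 Streptomycin positive-control discs (10 µg/disc) on Mueller Hinton agar swabbed with bacterial culture (about 10^4 CFU/ml). Discs stood 30 min at room temperature, then plates were incubated 24 h at 37 °C. Zones of inhibition were recorded in mm, and the experiment was repeated twice.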

Staphylococcus aureus [3] = experiment: Antibacterial activity against Staphylococcus aureus MTCC 96 at 10 ug/disc after 24 hrs by disc diffusion assay; type: functional; conditions: MTCC 96, 24 h, read-out: IZ; summary of the method: as §2
Staphylococcus aureus [4] = experiment: Antibacterial activity against Staphylococcus aureus MTCC 96 after 24 hrs by twofold serial dilution method; type: functional; conditions: MTCC 96, 24 h
Summary of the method: (§3)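 Bacteria grown in Mueller Hinton broth for 24 h at 37 °C and diluted to about 10^4 CFU/ml. Compound in 2% DMSO was serially diluted two-fold (1000 to 15.62 µg/ml) in medium in 96-well plates and inoculated. Plates were incubated 24 h at 37 °C. 5 µl of broth was spotted onto MHA, and MIC was taken as the lowest concentration with no visible growth on agar.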

Klebsiella pneumoniae [5] = experiment: Antibacterial activity against Klebsiella pneumoniae MTCC 109 after 24 hrs by twofold serial dilution method; type: functional; conditions: MTCC 109, 24 h; summary of the method: as §3
Micrococcus luteus [6] = experiment: Antibacterial activity against Micrococcus luteus after 24 hrs by twofold serial dilution method; type: functional; summary of the method: as §3
Salmonella typhimurium [7] = experiment: Antibacterial activity against Salmonella Typhimurium MTCC 1251 after 24 hrs by two-fold serial dilution method; type: functional, Salmonella enterica subsp. enterica serovar Typhimurium; conditions: Salmonella enterica, MTCC 1251, 24 h; summary of the method: as §3
Klebsiella pneumoniae [8] = experiment: Antibacterial activity against Klebsiella pneumoniae MTCC 109 at 10 ug/disc after 24 hrs by disc diffusion assay; type: functional; conditions: MTCC 109, 24 h, read-out: IZ; summary of the method: as §2
Staphylococcus aureus [9] = experiment: Antibacterial activity against methicillin-resistant Staphylococcus aureus at 10 ug/disc after 24 hrs by disc diffusion assay; type: functional; conditions: read-out: IZ
Summary of the method: (§4)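 Streptomycin positive-control discs at 10 μg/disc on Mueller Hinton agar, swabbed with bacteria grown 24 h at 37 °C in MHB and diluted to about 10^4 CFU/ml. Discs stood 30 min at room temperature, then plates were incubated 24 h at 37 °C. Inhibition zones were measured in mm; experiment repeated twice.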

Proteus vulgaris [10] = experiment: Antibacterial activity against Proteus vulgaris MTCC 1771 at 10 ug/disc after 24 hrs by disc diffusion assay; type: functional; conditions: MTCC 1771, 24 h, read-out: IZ; summary of the method: as §2
[11] = system: Salmonella enterica subsp. enterica serovar Paratyphi B; experiment: Antibacterial activity against Salmonella paratyphi B at 10 ug/disc after 24 hrs by disc diffusion assay; type: functional; conditions: read-out: IZ; summary of the method: as §4
Proteus vulgaris [12] = experiment: Antibacterial activity against Proteus vulgaris MTCC 1771 after 24 hrs by twofold serial dilution method; type: functional; conditions: MTCC 1771, 24 h; summary of the method: as §3
Klebsiella aerogenes [13] = experiment: Antibacterial activity against Enterobacter aerogenes MTCC 111 at 10 ug/disc after 24 hrs by disc diffusion assay; type: functional; conditions: MTCC 111, 24 h, read-out: IZ; summary of the method: as §2
Staphylococcus aureus [14] = experiment: Antibacterial activity against methicillin-resistant Staphylococcus aureus after 24 hrs by twofold serial dilution method; type: functional; summary of the method: as §1
Klebsiella aerogenes [15] = experiment: Antibacterial activity against Enterobacter aerogenes MTCC 111 after 24 hrs by twofold serial dilution method; type: functional; conditions: MTCC 111, 24 h; summary of the method: as §3
Micrococcus luteus [16] = experiment: Antibacterial activity against Micrococcus luteus at 10 ug/disc after 24 hrs by disc diffusion assay; type: functional; conditions: read-out: IZ; summary of the method: as §2
Klebsiella aerogenes [17] = experiment: Antibacterial activity against Enterobacter aerogenes MTCC 111 at 1000 ug/disc after 24 hrs by disc diffusion assay; type: functional; conditions: MTCC 111, 24 h, read-out: IZ
Summary of the method: (§5)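 Disc diffusion on Mueller Hinton agar. Cultures (about 10^4 CFU/ml) were swabbed on and dried 10 min. Discs loaded at 1000 µg/disc were left 30 min at room temperature for diffusion, with a solvent negative control. Plates were incubated 24 h at 37 °C. Inhibition zones were measured in mm, and the experiment was done twice.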

Klebsiella pneumoniae [18] = experiment: Antibacterial activity against Klebsiella pneumoniae MTCC 109 at 1000 ug/disc after 24 hrs by disc diffusion assay; type: functional; conditions: MTCC 109, 24 h, read-out: IZ; summary of the method: as §5
Salmonella typhimurium [19] = experiment: Ratio of ciprofloxacin MIC to compound MIC for Salmonella Typhimurium MTCC 1251; type: functional, Salmonella enterica subsp. enterica serovar Typhimurium
Candida albicans [20] = experiment: Ratio of fluconazole MIC to compound MIC for Candida albicans MTCC 227; type: functional
Salmonella typhimurium [21] = experiment: Antibacterial activity against Salmonella Typhimurium MTCC 1251 at 1000 ug/disc after 24 hrs by disc diffusion assay; type: functional, Salmonella enterica subsp. enterica serovar Typhimurium; conditions: Salmonella enterica, MTCC 1251, 24 h; read-out: IZ; summary of the method: as §5
Staphylococcus aureus [22] = experiment: Ratio of streptomycin MIC to compound MIC for methicillin-resistant Staphylococcus aureus; type: functional
[23] = Antifungal activity against Malassezia pachydermatis after 48 to 72 hrs by twofold serial dilution method; type: functional
Summary of the method: (§6)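 Broth two-fold serial dilution, 1000 to 15.62 µg/ml, with compound dissolved in 2% DMSO, in 96-well plates. Filamentous fungal spores came from 10-day SDA slants at 28 °C, and yeast from SDB grown 48 h at 28 °C. Incubation was 48-72 h at 28 °C. MIC was the lowest concentration with no visible fungal growth.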

Proteus vulgaris [24] = experiment: Antibacterial activity against Proteus vulgaris MTCC 1771 at 1000 ug/disc after 24 hrs by disc diffusion assay; type: functional; conditions: MTCC 1771, 24 h, read-out: IZ; summary of the method: as §5
Micrococcus luteus [25] = experiment: Ratio of ciprofloxacin MIC to compound MIC for Micrococcus luteus; type: functional
Candida albicans [26] = experiment: Antifungal activity against Candida albicans MTCC 227 after 48 to 72 hrs by twofold serial dilution method; type: functional; summary of the method: as §6
Staphylococcus aureus [27] = experiment: Antibacterial activity against methicillin-resistant Staphylococcus aureus at 1000 ug/disc after 24 hrs by disc diffusion assay; type: functional; conditions: read-out: IZ
Summary of the method: (§7)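 Disc diffusion on Mueller Hinton agar. Bacteria were grown 24 h at 37 °C in MHB and diluted to about 10^4 CFU/ml, swabbed onto plates and dried 10 min. Discs were loaded at 1000 μg/disc and held 30 min at room temperature for diffusion. Solvent served as negative control. After 24 h at 37 °C, inhibition zones were read in mm; run twice.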

Botrytis cinerea [28] = experiment: Antifungal activity against Botrytis cinerea at 1000 ug/disc after 48 hrs by disc diffusion assay; type: functional; conditions: read-out: IZ
Summary of the method: (§8)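 Fungal disc diffusion with inoculum from SDA spores (filamentous) or SDB culture (yeast). Test cultures were swabbed on agar, and discs at 1000 µg/disc were left 30 min at room temperature, with a solvent negative control. Plates were incubated 48 h at 27 °C. Zone of inhibition was measured in mm, and the experiment was repeated twice.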

Botrytis cinerea [29] = experiment: Antifungal activity against Botrytis cinerea after 48 to 72 hrs by twofold serial dilution method; type: functional; summary of the method: as §6
Micrococcus luteus [30] = experiment: Antibacterial activity against Micrococcus luteus at 1000 ug/disc after 24 hrs by disc diffusion assay; type: functional; conditions: read-out: IZ; summary of the method: as §5
[31] = system: Salmonella enterica subsp. enterica serovar Paratyphi B; experiment: Antibacterial activity against Salmonella paratyphi B at 1000 ug/disc after 24 hrs by disc diffusion assay; type: functional; conditions: read-out: IZ; summary of the method: as §7
[32] = Antifungal activity against Malassezia pachydermatis at 1000 ug/disc after 48 hrs by disc diffusion assay; type: functional; summary of the method: as §8
Staphylococcus aureus [33] = experiment: Antibacterial activity against Staphylococcus aureus MTCC 96 at 1000 ug/disc after 24 hrs by disc diffusion assay; type: functional; conditions: MTCC 96, 24 h, read-out: IZ; summary of the method: as §5
Candida albicans [34] = experiment: Antifungal activity against Candida albicans MTCC 227 at 1000 ug/disc after 48 hrs by disc diffusion assay; type: functional; conditions: MTCC 227, 48 h, read-out: IZ; summary of the method: as §8
Staphylococcus aureus [35] = experiment: Ratio of ciprofloxacin MIC to compound MIC for methicillin-resistant Staphylococcus aureus; type: functional

CN[C@@H]1[C@H](O[C@H]2[C@H](O[C@H]3[C@H](O)[C@@H](O)[C@H](N=C(N)N)[C@@H](O)[C@@H]3N=C(N)N)O[C@@H](C)[C@]2(O)C=O)O[C@@H](CO)[C@H](O)[C@H]1O [STREPTOMYCIN]
MIC [1]: inactive
zone of inhibition at 10 µg/disc (Salmonella typhimurium [2]): 23 mm
zone of inhibition at 10 µg/disc (Staphylococcus aureus [3]): 16 mm
MIC (Staphylococcus aureus [4]): 6.25 µg/mL (≈ 10.7 µM)
MIC (Klebsiella pneumoniae [5]): 6.25 µg/mL (≈ 10.7 µM)
MIC (Micrococcus luteus [6]): 6.25 µg/mL (≈ 10.7 µM)
MIC (Salmonella typhimurium [7]): 30 µg/mL (≈ 51.6 µM)
zone of inhibition at 10 µg/disc (Klebsiella pneumoniae [8]): 20 mm
zone of inhibition at 10 µg/disc (Staphylococcus aureus [9]): 20 mm
zone of inhibition at 10 µg/disc (Proteus vulgaris [10]): 22 mm
zone of inhibition at 10 µg/disc [11]: 17 mm
MIC (Proteus vulgaris [12]): 6.25 µg/mL (≈ 10.7 µM)
zone of inhibition at 10 µg/disc (Klebsiella aerogenes [13]): 22 mm
MIC (Staphylococcus aureus [14]): > 100 µg/mL
MIC (Klebsiella aerogenes [15]): 25 µg/mL (≈ 43 µM)
zone of inhibition at 10 µg/disc (Micrococcus luteus [16]): 23 mm

CC(=O)N1C(=O)C2(C3=C(CN2C)C(=O)c2ccccc2C3=O)c2ccccc21 (stereo not drawn)
MIC [1]: < 15.6 µg/mL
zone of inhibition at 1000 µg/disc (Klebsiella aerogenes [17]): 21 mm
zone of inhibition at 1000 µg/disc (Klebsiella pneumoniae [18]): 24 mm
Ratio (Salmonella typhimurium [19]): >6.4
Ratio (Candida albicans [20]): >3.2
MIC (Staphylococcus aureus [4]): 31.2 µg/mL (≈ 83.9 µM)
zone of inhibition at 1000 µg/disc (Salmonella typhimurium [21]): 24 mm
Ratio (Staphylococcus aureus [22]): >1.6
MIC [23]: 15.6 µg/mL (≈ 41.9 µM)
zone of inhibition at 1000 µg/disc (Proteus vulgaris [24]): 26 mm
MIC (Klebsiella pneumoniae [5]): 15.6 µg/mL (≈ 41.9 µM)
MIC (Micrococcus luteus [6]): 15.6 µg/mL (≈ 41.9 µM)
MIC (Salmonella typhimurium [7]): 15.6 µg/mL (≈ 41.9 µM)
Ratio (Micrococcus luteus [25]): >6.4
MIC (Candida albicans [26]): 31.2 µg/mL (≈ 83.9 µM)
zone of inhibition at 1000 µg/disc (Staphylococcus aureus [27]): 16 mm
zone of inhibition at 1000 µg/disc (Botrytis cinerea [28]): 15 mm
MIC (Botrytis cinerea [29]): 125 µg/mL (≈ 336 µM)
MIC (Proteus vulgaris [12]): < 15.6 µg/mL
zone of inhibition at 1000 µg/disc (Micrococcus luteus [30]): 22 mm
MIC (Staphylococcus aureus [14]): 62.5 µg/mL (≈ 168 µM)
MIC (Klebsiella aerogenes [15]): 15.6 µg/mL (≈ 41.9 µM)
zone of inhibition at 1000 µg/disc [31]: 28 mm
inhibition zone (IZ) [32]: 19 mm
zone of inhibition at 1000 µg/disc (Staphylococcus aureus [33]): 18 mm
zone of inhibition at 1000 µg/disc (Candida albicans [34]): 18 mm
Ratio (Staphylococcus aureus [35]): >1.6
